Measured values: ChEMBL document CHEMBL4689842, “EUbOPEN Chemogenomics Library wave 1” (2021)

Test system: Fibroblast
Test: Multiplex assay against human fibroblast
Assay type: toxicity, cell-based
Procedure, shortened: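 Compound was added to live cells that had been stained at seeding with Hoechst33342, BioTracker Green Microtubule Cytoskeleton Dye, MitoTracker Red and Annexin V Alexa Fluor 680, and imaging followed on a CQ1 microscope at 37°C and 5% CO2. CellPathfinder machine-learning gating divided cells into Hoechst high-intensity objects or normal cells, normal cells into healthy, pyknosed or fragmented nuclei, and pyknosed cells into mitotic or apoptotic. Tubulin, mitochondrial-mass and membrane-permeability phenotypes are per cents of healthy-nucleus cells.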

[1] = 12 h, 1 µM, compound concentration 1 uM, replicate 1
[2] = 12 h, 1 µM, compound concentration 1 uM, replicate 2
[3] = 12 h, 10 µM, compound concentration 10 uM, replicate 1
[4] = 12 h, 10 µM, compound concentration 10 uM, replicate 2
[5] = 24 h, 1 µM, compound concentration 1 uM, replicate 1
[6] = 24 h, 1 µM, compound concentration 1 uM, replicate 2
[7] = 24 h, 10 µM, compound concentration 10 uM, replicate 1
[8] = 24 h, 10 µM, compound concentration 10 uM, replicate 2
[9] = 48 h, 1 µM, compound concentration 1 uM, replicate 1
[10] = 48 h, 1 µM, compound concentration 1 uM, replicate 2
[11] = 48 h, 10 µM, compound concentration 10 uM, replicate 1
[12] = 48 h, 10 µM, compound concentration 10 uM, replicate 2

SMILES: CCn1c(-c2nonc2N)nc2cnc(Oc3cccc(NC(=O)c4ccc(OCCN5CCOCC5)cc4)c3)cc21 [GSK-269962A]
- Population Apoptotic (%) [1]: 50%
- Population Fragmented Nuclei (%) [1]: 29%
- Population Healthy Nuclei (%) [1]: 36%
- Population Hoechst High Intensity Objects (%) [1]: 12%
- Population Membrane Permeable-Phenotype (%) [1]: 22%
- Population Mitochondria Different-Phenotype (%) [1]: 2%
- Population Mitotic Cells (%) [1]: 50%
- Population Normal (%) [1]: 87%
- Population Pyknosed Nuclei (%) [1]: 33%
- Population Tubulin-Different-Phenotype (%) [1]: 46%
- Total Cell Count [1]: 141
- Population Apoptotic (%) [2]: 20%
- Population Fragmented Nuclei (%) [2]: 20%
- Population Healthy Nuclei (%) [2]: 72%
- Population Hoechst High Intensity Objects (%) [2]: 2%
- Population Membrane Permeable-Phenotype (%) [2]: 14%
- Population Mitochondria Different-Phenotype (%) [2]: 16%
- Population Mitotic Cells (%) [2]: 80%
- Population Normal (%) [2]: 97%
- Population Pyknosed Nuclei (%) [2]: 7%
- Population Tubulin-Different-Phenotype (%) [2]: 14%
- Total Cell Count [2]: 45
- Population Apoptotic (%) [3]: 55%
- Population Fragmented Nuclei (%) [3]: 40%
- Population Healthy Nuclei (%) [3]: 28%
- Population Hoechst High Intensity Objects (%) [3]: 12%
- Population Membrane Permeable-Phenotype (%) [3]: 21%
- Population Mitochondria Different-Phenotype (%) [3]: 47%
- Population Mitotic Cells (%) [3]: 44%
- Population Normal (%) [3]: 87%
- Population Pyknosed Nuclei (%) [3]: 30%
- Population Tubulin-Different-Phenotype (%) [3]: 83%
- Total Cell Count [3]: 216
- Population Apoptotic (%) [4]: 31%
- Population Fragmented Nuclei (%) [4]: 20%
- Population Healthy Nuclei (%) [4]: 57%
- Population Hoechst High Intensity Objects (%) [4]: 7%
- Population Membrane Permeable-Phenotype (%) [4]: 45%
- Population Mitochondria Different-Phenotype (%) [4]: 97%
- Population Mitotic Cells (%) [4]: 68%
- Population Normal (%) [4]: 92%
- Population Pyknosed Nuclei (%) [4]: 22%
- Population Tubulin-Different-Phenotype (%) [4]: 100%
- Total Cell Count [4]: 71
- Population Apoptotic (%) [5]: 47%
- Population Fragmented Nuclei (%) [5]: 21%
- Population Healthy Nuclei (%) [5]: 47%
- Population Hoechst High Intensity Objects (%) [5]: 14%
- Population Membrane Permeable-Phenotype (%) [5]: 19%
- Population Mitochondria Different-Phenotype (%) [5]: 9%
- Population Mitotic Cells (%) [5]: 52%
- Population Normal (%) [5]: 85%
- Population Pyknosed Nuclei (%) [5]: 31%
- Population Tubulin-Different-Phenotype (%) [5]: 41%
- Total Cell Count [5]: 126
- Population Apoptotic (%) [6]: 75%
- Population Fragmented Nuclei (%) [6]: 11%
- Population Healthy Nuclei (%) [6]: 77%
- Population Hoechst High Intensity Objects (%) [6]: 2%
- Population Membrane Permeable-Phenotype (%) [6]: 1%
- Population Mitochondria Different-Phenotype (%) [6]: 10%
- Population Mitotic Cells (%) [6]: 25%
- Population Normal (%) [6]: 97%
- Population Pyknosed Nuclei (%) [6]: 11%
- Population Tubulin-Different-Phenotype (%) [6]: 14%
- Total Cell Count [6]: 59
- Population Apoptotic (%) [7]: 57%
- Population Fragmented Nuclei (%) [7]: 37%
- Population Healthy Nuclei (%) [7]: 42%
- Population Hoechst High Intensity Objects (%) [7]: 12%
- Population Membrane Permeable-Phenotype (%) [7]: 11%
- Population Mitochondria Different-Phenotype (%) [7]: 58%
- Population Mitotic Cells (%) [7]: 42%
- Population Normal (%) [7]: 87%
- Population Pyknosed Nuclei (%) [7]: 20%
- Population Tubulin-Different-Phenotype (%) [7]: 81%
- Total Cell Count [7]: 258
- Population Apoptotic (%) [8]: 53%
- Population Fragmented Nuclei (%) [8]: 30%
- Population Healthy Nuclei (%) [8]: 52%
- Population Hoechst High Intensity Objects (%) [8]: 5%
- Population Membrane Permeable-Phenotype (%) [8]: 67%
- Population Mitochondria Different-Phenotype (%) [8]: 97%
- Population Mitotic Cells (%) [8]: 46%
- Population Normal (%) [8]: 94%
- Population Pyknosed Nuclei (%) [8]: 17%
- Population Tubulin-Different-Phenotype (%) [8]: 100%
- Total Cell Count [8]: 73
- Population Apoptotic (%) [9]: 57%
- Population Fragmented Nuclei (%) [9]: 28%
- Population Healthy Nuclei (%) [9]: 58%
- Population Hoechst High Intensity Objects (%) [9]: 11%
- Population Membrane Permeable-Phenotype (%) [9]: 12%
- Population Mitochondria Different-Phenotype (%) [9]: 3%
- Population Mitotic Cells (%) [9]: 42%
- Population Normal (%) [9]: 88%
- Population Pyknosed Nuclei (%) [9]: 13%
- Population Tubulin-Different-Phenotype (%) [9]: 29%
- Total Cell Count [9]: 120
- Population Apoptotic (%) [10]: 66%
- Population Fragmented Nuclei (%) [10]: 27%
- Population Healthy Nuclei (%) [10]: 69%
- Population Hoechst High Intensity Objects (%) [10]: 12%
- Population Membrane Permeable-Phenotype (%) [10]: 3%
- Population Mitochondria Different-Phenotype (%) [10]: 0%
- Population Mitotic Cells (%) [10]: 33%
- Population Normal (%) [10]: 87%
- Population Pyknosed Nuclei (%) [10]: 3%
- Population Tubulin-Different-Phenotype (%) [10]: 22%
- Total Cell Count [10]: 96
- Population Apoptotic (%) [11]: 50%
- Population Fragmented Nuclei (%) [11]: 36%
- Population Healthy Nuclei (%) [11]: 50%
- Population Hoechst High Intensity Objects (%) [11]: 20%
- Population Membrane Permeable-Phenotype (%) [11]: 6%
- Population Mitochondria Different-Phenotype (%) [11]: 38%
- Population Mitotic Cells (%) [11]: 50%
- Population Normal (%) [11]: 79%
- Population Pyknosed Nuclei (%) [11]: 13%
- Population Tubulin-Different-Phenotype (%) [11]: 80%
- Total Cell Count [11]: 240
- Population Healthy Nuclei (%) [12]: 58%
- Population Hoechst High Intensity Objects (%) [12]: 22%
- Population Membrane Permeable-Phenotype (%) [12]: 3%
- Population Mitochondria Different-Phenotype (%) [12]: 17%
- Population Normal (%) [12]: 77%
- Population Pyknosed Nuclei (%) [12]: 4%
- Population Tubulin-Different-Phenotype (%) [12]: 86%
- Total Cell Count [12]: 172
